Among the data in ChEMBL document CHEMBL1149629 (Bioorg Med Chem, 2007) are inhibition, IC50 and Activity values, retold here.

Assay [1] has as its target T1, Serine/threonine-protein kinase Chk1 (Homo sapiens) (UniProt O14757).
T1 sequence (whole entry): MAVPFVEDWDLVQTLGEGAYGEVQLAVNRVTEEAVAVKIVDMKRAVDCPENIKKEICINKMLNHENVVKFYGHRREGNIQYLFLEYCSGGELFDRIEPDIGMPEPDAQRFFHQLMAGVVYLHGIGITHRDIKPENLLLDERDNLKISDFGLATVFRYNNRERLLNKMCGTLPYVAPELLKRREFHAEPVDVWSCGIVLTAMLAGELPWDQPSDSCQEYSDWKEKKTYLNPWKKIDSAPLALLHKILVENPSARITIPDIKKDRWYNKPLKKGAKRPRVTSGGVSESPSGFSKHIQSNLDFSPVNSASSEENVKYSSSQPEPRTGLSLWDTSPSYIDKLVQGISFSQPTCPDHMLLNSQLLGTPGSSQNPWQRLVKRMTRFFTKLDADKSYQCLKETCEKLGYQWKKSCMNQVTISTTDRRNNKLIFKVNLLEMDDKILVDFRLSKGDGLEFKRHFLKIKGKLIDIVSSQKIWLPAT
As to the kind of experiment: Inhibition of human Chk1 at 10 uM. A digest of the protocol: (§1)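 Chk1 from a commercial source or purified as GST–Chk1 from baculovirus-infected Sf9 cells. Assay based on a published method. Percent inhibition determined at 10 µM; IC50 determined for selected compounds.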

A further assay deals with L1210. Nature of the assay: Antiproliferative activity against mouse L1210 cells […] by microculture tetrazolium assay. In kind it is functional, cell-based. A digest of the protocol:
(§2)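 Tumor cells (ATCC) grown in RPMI 1640 with 10% fetal calf serum, 2 mM L-glutamine, penicillin/streptomycin, 10 mM HEPES pH 7.4. Continuous exposure to graded concentrations for four doubling times, then MTT added and incubated 4 h at 37 °C. Formazan dissolved in DMSO, optical density read. IC50 = concentration reducing OD by 50% versus untreated controls.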

Another assay relates to A549. As to the kind of experiment: Antiproliferative activity against human A549 cells […] by microculture tetrazolium assay. In kind it is functional, cell-based. A digest of the protocol: as §2
Another assay relates to HT-29. As to the kind of experiment: Antiproliferative activity against human HT29 cells […] by microculture tetrazolium assay. The format is functional, cell-based. A digest of the protocol:
as §2

The species named for the next assay is Homo sapiens. As to the kind of experiment: Binding affinity to DNA assessed as melting temperature.
Assay [2] concerns the target T2, DNA topoisomerase 1 (Homo sapiens) (UniProt P11387).
T2 sequence (whole entry): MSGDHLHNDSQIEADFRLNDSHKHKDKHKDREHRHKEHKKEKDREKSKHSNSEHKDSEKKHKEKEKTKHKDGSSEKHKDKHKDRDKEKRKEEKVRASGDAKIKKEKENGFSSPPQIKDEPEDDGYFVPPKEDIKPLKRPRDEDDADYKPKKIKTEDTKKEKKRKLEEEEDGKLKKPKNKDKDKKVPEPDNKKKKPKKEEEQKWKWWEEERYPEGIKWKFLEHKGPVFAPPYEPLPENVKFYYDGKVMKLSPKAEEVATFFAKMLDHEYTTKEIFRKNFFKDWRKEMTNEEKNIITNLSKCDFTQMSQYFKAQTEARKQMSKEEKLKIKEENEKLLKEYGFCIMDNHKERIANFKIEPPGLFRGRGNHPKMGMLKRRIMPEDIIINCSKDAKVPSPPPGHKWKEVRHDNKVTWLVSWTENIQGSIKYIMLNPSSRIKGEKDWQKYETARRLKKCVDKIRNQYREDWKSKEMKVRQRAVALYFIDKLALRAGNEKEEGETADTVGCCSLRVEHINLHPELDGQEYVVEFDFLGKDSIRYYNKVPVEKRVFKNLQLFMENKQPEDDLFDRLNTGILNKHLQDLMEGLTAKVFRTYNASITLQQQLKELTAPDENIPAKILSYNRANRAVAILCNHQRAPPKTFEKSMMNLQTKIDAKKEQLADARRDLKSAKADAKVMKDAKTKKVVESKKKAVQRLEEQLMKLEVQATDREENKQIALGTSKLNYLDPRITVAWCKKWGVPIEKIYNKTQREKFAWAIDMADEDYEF
Nature of the assay: Inhibition of topoisomerase 1.

In assay [3] the target is T2, DNA topoisomerase 1 (Homo sapiens). As to the kind of experiment: Inhibition of topoisomerase 1 upto 50 uM. A digest of the protocol: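 DNA relaxation and DNA cleavage assays with topoisomerase I, run following published procedures, with compounds up to 50 µM.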
The subject of another assay is DU-145. Nature of the assay: Antiproliferative activity against human DU145 cells […] by microculture tetrazolium assay. The format is functional, cell-based. A digest of the protocol: as §2
The target in assay [4] is T3, Serine/threonine-protein kinase Chk1 (Homo sapiens, UniProt O14757).
T3 sequence (O14757 whole entry): T1 sequence (whole entry)
Nature of the assay: Inhibition of human Chk1. An outline of the steps:
as §1

Assay [5] has as its target Proto-oncogene tyrosine-protein kinase Src (Homo sapiens) (UniProt P12931). Nature of the assay: Inhibition of Src tyrosine kinase at 1 uM after 20 mins.

Molecules are shown by their SMILES. pIC50: −log10 of the molar value. The source made the active and inactive calls. The calls are words filed in the database; no cut-off is given here.

Sequence of Proto-oncogene tyrosine-protein kinase Src (Homo sapiens) (P12931 2-536 limits assumed): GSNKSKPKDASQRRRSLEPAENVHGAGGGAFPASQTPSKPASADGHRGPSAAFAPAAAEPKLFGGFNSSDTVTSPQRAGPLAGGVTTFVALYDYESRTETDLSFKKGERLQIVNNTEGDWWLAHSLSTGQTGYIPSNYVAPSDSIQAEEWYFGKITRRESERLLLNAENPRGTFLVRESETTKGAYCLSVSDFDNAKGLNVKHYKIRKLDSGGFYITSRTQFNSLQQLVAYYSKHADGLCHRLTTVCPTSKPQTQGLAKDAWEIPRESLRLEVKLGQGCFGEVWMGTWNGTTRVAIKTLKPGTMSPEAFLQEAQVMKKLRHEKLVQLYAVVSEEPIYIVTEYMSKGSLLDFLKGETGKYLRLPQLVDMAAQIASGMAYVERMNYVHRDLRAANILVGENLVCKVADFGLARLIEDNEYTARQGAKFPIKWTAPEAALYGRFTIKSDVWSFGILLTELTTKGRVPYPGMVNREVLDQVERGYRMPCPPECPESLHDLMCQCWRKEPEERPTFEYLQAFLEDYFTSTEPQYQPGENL

For orientation: inhibition means the share of the control response that was lost under treatment. A high value points to a strong effect. The pIC50 is the negative decadic logarithm of the IC50, by convention in mol/L. Lower therefore signals a large IC50. For `CN1C(=O)c2c(n3cccc3c3[nH]c4ccc(O)cc4c23)C1=O`, the inhibition in assay [1] stood at 54.1%. Besides, the negative logarithm of the IC50 (pIC50) with L1210 is 5.27; with A549 it was 5.06; in the assay with HT-29, 4.58.
In [1], `CN1C(=O)c2c(n3cccc3c3[nH]c4ccc(Cl)cc4c23)C1=O` returned an inhibition of 55.6%. In addition, the results for the pIC50 in the assay with L1210, in the assay with A549 and in the assay on HT-29 were 4.39, 4.17 and 4.20, respectively. For the same molecule, the outcome (in the assay filed under Homo sapiens; in assay [2]; in assay [3]) was inactive.
In assay [1], `CN1C(=O)c2c(n3cncc3c3[nH]c4ncccc4c23)C1=O` registered an inhibition of 11.6%. Besides, the pIC50 was 5.06 in the assay on L1210, 4.87 in the assay on DU-145, 5.13 in the assay with A549 and 5.01 with HT-29.
In turn, `CN1C(=O)c2c(n3ccnc3c3c2c2cccnc2n3[C@@H]2O[C@H](CO)[C@@H](O)[C@H](O)[C@H]2O)C1=O` registered an inhibition in [1] of 10.7%. In addition, the pIC50 in the assay with L1210 is under 4.00; with DU-145, 4.19; in the assay with A549 it was 3.89; in the assay on HT-29, 4.28. Besides, the result (in the assay listed under Homo sapiens; in assay [2]; in assay [3]) was inactive.
Regarding `O=C1NC(=O)c2c1c1c3ccccc3[nH]c1n1cncc21` [ISOGRANULATIMIDE], the figures for the pIC50 (in assay [4]; in the assay with DU-145; with A549) were 6.36, 4.88 and 4.74, respectively.
For `O=C1NC(=O)c2c1c1c3cc(OCc4ccccc4)ccc3[nH]c1c1cccn21`, the pIC50 in [4] was 6.19; with L1210, 4.57; with A549, 4.63; in the assay with HT-29 it was 4.86. The same molecule had an inhibition in [1] of 54.8%.
In the case of `O=C1NC(=O)c2c1c1c3cccnc3[nH]c1c1cccn21`, the pIC50 in assay [4] was 5.44; in the assay with L1210, 4.53; with DU-145, 5.34; with A549, 4.71; in the assay with HT-29, 4.77. Also, the inhibition in [1] was 76.6%.
In the case of `O=C1NC(=O)c2c1c1c3ccccc3[nH]c1c1cccn21`, the negative-log IC50 (pIC50) in [4] is 7.62; in the assay on L1210 it was 5.51; in the assay with DU-145, 5.85; in the assay on A549, 5.70; in the assay with HT-29, 5.48. Moreover, the inhibition in assay [1] amounted to 85%; in assay [5], 32.5%. Moreover, the result (in the assay listed under Homo sapiens; in assay [2]; in [3]) was inactive.
The molecule `CN1C(=O)c2c(c3c4ccccc4[nH]c3c3cc[nH]c23)C1=O` displayed an inhibition in assay [1] of 43.1%. Moreover, the negative logarithm of the IC50 (pIC50) was 5.31 in the assay with L1210, 5.72 in the assay with DU-145, 4.33 with A549 and 5.23 with HT-29. In addition, the result (in the assay filed under Homo sapiens; in [2]; in assay [3]) was inactive.
On to `O=C1NC(=O)c2c1c1[nH]cnc1c1[nH]c3ccccc3c21` [GRANULATIMIDE], for which the pIC50 in assay [4] is 7.10; in the assay with DU-145 it was 5.55; in the assay with A549, 4.94. This molecule also returned an inhibition in assay [1] of 93.9%.
Turning to `CN1C(=O)c2c(n3ccnc3c3[nH]c4ncccc4c23)C1=O`, the inhibition in [1] is 36.1%. Also, the pIC50 was 4.36 in the assay on L1210, 5.13 with DU-145, 4.45 in the assay with A549 and 4.51 in the assay on HT-29. Further, the outcome in assay [2] and in assay [3] was inactive.
For `O=C1NC(=O)c2c1c1c3cc(O)ccc3[nH]c1c1cccn21`, the negative logarithm of the IC50 (pIC50) in assay [4] is 7.80; in the assay on L1210, 5.35; in the assay with DU-145, 4.82; with A549, 4.79; in the assay with HT-29, 4.56. Further, the inhibition in [1] is 95.8%; in assay [5], 1.2%.
In assay [1], `CN1C(=O)c2c(n3cccc3c3[nH]c4ccc(Br)cc4c23)C1=O` displayed an inhibition of 7.1%. Also, the pIC50 with L1210 is 4.31; in the assay on DU-145, under 4.00; in the assay with A549, 4.17; with HT-29, 4.05.
Take `CN1C(=O)c2c(n3cncc3c3c2c2cccnc2n3[C@@H]2O[C@H](CO)[C@@H](O)[C@H](O)[C@H]2O)C1=O`: the inhibition in [1] turned out to be 15.1%. Moreover, the pIC50 with L1210 is under 4.00; in the assay on DU-145, 4.25; with A549, 4.11; in the assay on HT-29 it was 4.28.
On to `CN1C(=O)c2c(n3cccc3c3[nH]c4ccccc4c23)C1=O`, for which the pIC50 with L1210 was 4.48; with DU-145, 5.92; in the assay with A549 it was under 4.00; in the assay with HT-29, under 4.00. Moreover, the outcome (in the assay listed under Homo sapiens; in [2]; in [3]) was inactive.
With `CN1C(=O)c2c(n3cccc3c3[nH]c4ccc(OCc5ccccc5)cc4c23)C1=O`, in assay [1], the inhibition is 10.3%. Moreover, the pIC50 in the assay with L1210 is 4.37; in the assay with DU-145 it was 4.64; in the assay on A549, 4.70; with HT-29 it was 4.44. The result (in the assay filed under Homo sapiens; in assay [2]; in assay [3]) was inactive.
